{"source": "ChEMBL document CHEMBL1795267", "about": "“Synthesis of enantiomerically pure D- and L-bicyclo[3.1.0]hexenyl carbanucleosides and their antiviral evaluation” (Bioorg Med Chem, 2011)", "key": {"MT4": {"test_system": "MT4", "assay": "Toxicity against human MT4 cells by MTT assay", "assay_type": "cell-based", "in_short": "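Uninfected MT-4 cells (HTLV-1-carrying T4+ line) at 1.0×10^5 cells/mL in RPMI-1640/10% FBS, gentamycin, 2 mM L-glutamine, run in triplicate alongside infected cultures for 5 days at 37 °C, 5% CO2. Compounds were diluted from DMSO, final DMSO ≤0.5%. Read by MTT (1.5 h), formazan dissolved in acidic 2-propanol, A540/690. CC50 is the concentration reducing viability by 50%.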"}, "[1]": {"test_system": "Human immunodeficiency virus 1", "assay": "Antiviral activity against HIV1 3B infected in human MT4 cells […] with HTLV1 assessed as reduction in virus induced cytopathicity measured 5 days post infection by MTT assay", "assay_type": "functional, organism-based", "settings": "Human immunodeficiency virus 1, 3B, MT4, 120 h", "in_short": "(§1)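 MT-4 cells (HTLV-1-carrying human T cells; RPMI-1640, 10% FBS, 2 mM L-glutamine) infected with cell-free HIV-1 IIIB or HIV-2 ROD at 100 TCID50/mL for 1.5 h at 37 °C, then plated at 1.0×10^5 cells/mL with serial compound dilutions (DMSO stock, at most 0.5% DMSO final) in triplicate. Cultured 5 days at 37 °C. Virus-induced cytopathicity read by MTT. IC50 is the concentration giving 50% protection.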"}, "[2]": {"test_system": "Human immunodeficiency virus 2", "assay": "Antiviral activity against HIV2 ROD infected in human MT4 cells assessed as reduction in virus induced cytopathicity measured 5 days post infection by MTT assay", "assay_type": "functional, organism-based", "settings": "Human immunodeficiency virus 2, ISOLATE ROD, MT4, 120 h", "in_short": "as §1"}, "[3]": {"assay": "Selectivity index, ratio of CC50 for human MT4 cells to IC50 for HIV1 3B", "assay_type": "functional", "in_short": "(§2)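 Uninfected MT-4 cells (1.0×10^5 cells/mL) were cultured for 5 days at 37 °C with compound in parallel with the infected cultures. Viability was read by MTT (1.5 h with MTT, formazan dissolved in acidic 2-propanol, absorbance at 540/690 nm). CC50 is the concentration reducing viability of uninfected cells by 50%. Index = CC50/IC50 against the HIV-1 IIIB or HIV-2 ROD MT-4 assay.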"}, "[4]": {"assay": "Selectivity index, ratio of CC50 for human MT4 cells to IC50 for HIV2 ROD", "assay_type": "functional", "in_short": "as §2"}, "Coxsackievirus B1": {"test_system": "Coxsackievirus B1", "assay": "Antiviral activity against Coxsackie virus B1 up to 100 ug/mL", "assay_type": "functional, organism-based"}, "Coxsackievirus B3": {"test_system": "Coxsackievirus B3", "assay": "Antiviral activity against Coxsackie virus B3 up to 100 ug/mL", "assay_type": "functional, organism-based"}, "Poliovirus 3": {"test_system": "Poliovirus 3", "assay": "Antiviral activity against Human poliovirus 3 up to 100 ug/mL", "assay_type": "functional, organism-based"}, "Human alphaherpesvirus 2": {"test_system": "Human alphaherpesvirus 2", "assay": "Antiviral activity against HSV2", "assay_type": "functional, organism-based"}, "Influenza A virus [5]": {"test_system": "Influenza A virus", "assay": "Antiviral activity against influenza A virus H1N1 Taiwan up to 100 ug/mL", "assay_type": "functional, organism-based"}, "Influenza A virus [6]": {"test_system": "Influenza A virus", "assay": "Antiviral activity against Influenza A virus H3N2 Johannesburg up to 100 ug/mL", "assay_type": "functional, organism-based"}, "Influenza B virus": {"test_system": "Influenza B virus", "assay": "Antiviral activity against influenza B virus Panama up to 100 ug/mL", "assay_type": "functional, organism-based"}, "Feline coronavirus": {"test_system": "Feline coronavirus", "assay": "Antiviral activity against Feline coronavirus WSU up to 100 ug/mL", "assay_type": "functional, organism-based"}, "[7]": {"test_system": "Feline infectious peritonitis virus", "assay": "Antiviral activity against Feline infectious peritonitis virus WSU up to 100 ug/mL", "assay_type": "functional"}}, "note": "Activity calls are given as the source filed them. The rule behind the calls is not given here."}
{"smiles": "O=c1[nH]cnc2c1ncn2[C@H]1CC[C@@H](CO)O1", "note": "[DIDANOSINE]", "values": [{"measurement": "CC50", "setting": "MT4", "value": "> 100", "unit": "µg/mL"}, {"measurement": "IC50", "setting": "[1]", "value": 2.31, "unit": "µg/mL"}, {"measurement": "IC50", "setting": "[2]", "value": 5.76, "unit": "µg/mL"}, {"measurement": "Ratio CC50/IC50", "setting": "[3]", "value": ">43.29"}, {"measurement": "Ratio CC50/IC50", "setting": "[4]", "value": ">17.38"}]}
{"smiles": "Nc1ncnc2c1ncn2[C@H]1C=C[C@]2(CO)C[C@H]12", "values": [{"measurement": "CC50", "setting": "MT4", "value": "> 100", "unit": "µg/mL"}, {"measurement": "IC50", "setting": "[1]", "value": 40.5, "unit": "µg/mL"}, {"measurement": "Ratio CC50/IC50", "setting": "[3]", "value": ">2.47"}, {"measurement": "inhibition", "setting": "Coxsackievirus B1", "value": "inactive"}, {"measurement": "inhibition", "setting": "Coxsackievirus B3", "value": "inactive"}, {"measurement": "inhibition", "setting": "Poliovirus 3", "value": "inactive"}]}
{"smiles": "Nc1ncnc2c1ncn2[C@@H]1C=C[C@@]2(CO)C[C@@H]12", "values": [{"measurement": "IC50", "setting": "[1]", "value": "> 100", "unit": "µg/mL"}, {"measurement": "IC50", "setting": "[2]", "value": "> 100", "unit": "µg/mL"}, {"measurement": "inhibition", "setting": "Coxsackievirus B1", "value": "inactive"}, {"measurement": "inhibition", "setting": "Coxsackievirus B3", "value": "inactive"}, {"measurement": "inhibition", "setting": "Poliovirus 3", "value": "inactive"}]}
{"smiles": "Nc1ccn([C@@H]2C=C[C@@]3(CO)C[C@@H]23)c(=O)n1", "values": [{"measurement": "CC50", "setting": "MT4", "value": "> 100", "unit": "µg/mL"}, {"measurement": "IC50", "setting": "[1]", "value": "> 100", "unit": "µg/mL"}, {"measurement": "IC50", "setting": "[2]", "value": "> 100", "unit": "µg/mL"}, {"measurement": "inhibition", "setting": "Coxsackievirus B1", "value": "inactive"}, {"measurement": "inhibition", "setting": "Coxsackievirus B3", "value": "inactive"}, {"measurement": "inhibition", "setting": "Poliovirus 3", "value": "inactive"}]}
{"smiles": "Nc1ccn([C@H]2C=C[C@]3(CO)C[C@H]23)c(=O)n1", "values": [{"measurement": "CC50", "setting": "MT4", "value": 61.8, "unit": "µg/mL"}, {"measurement": "IC50", "setting": "[1]", "value": "> 61.8", "unit": "µg/mL"}, {"measurement": "IC50", "setting": "[2]", "value": "> 61.8", "unit": "µg/mL"}, {"measurement": "Ratio CC50/IC50", "setting": "[3]", "value": "<1"}, {"measurement": "Ratio CC50/IC50", "setting": "[4]", "value": "<1"}, {"measurement": "inhibition", "setting": "Coxsackievirus B1", "value": "inactive"}, {"measurement": "inhibition", "setting": "Coxsackievirus B3", "value": "inactive"}, {"measurement": "inhibition", "setting": "Poliovirus 3", "value": "inactive"}]}
{"smiles": "Cc1cn([C@H]2C=C[C@]3(CO)C[C@H]23)c(=O)[nH]c1=O", "values": [{"measurement": "CC50", "setting": "MT4", "value": 8.558, "unit": "µg/mL"}, {"measurement": "IC50", "setting": "[1]", "value": 0.033, "unit": "µg/mL"}, {"measurement": "IC50", "setting": "[2]", "value": 0.112, "unit": "µg/mL"}, {"measurement": "Ratio CC50/IC50", "setting": "[3]", "value": 263}, {"measurement": "Ratio CC50/IC50", "setting": "[4]", "value": 76}, {"measurement": "inhibition", "setting": "Coxsackievirus B1", "value": "inactive"}, {"measurement": "inhibition", "setting": "Coxsackievirus B3", "value": "inactive"}, {"measurement": "inhibition", "setting": "Poliovirus 3", "value": "inactive"}]}
{"smiles": "O=c1ccn([C@@H]2C=C[C@@]3(CO)C[C@@H]23)c(=O)[nH]1", "values": [{"measurement": "IC50", "setting": "[1]", "value": "> 100", "unit": "µg/mL"}, {"measurement": "inhibition", "setting": "Coxsackievirus B1", "value": "inactive"}, {"measurement": "inhibition", "setting": "Coxsackievirus B3", "value": "inactive"}, {"measurement": "inhibition", "setting": "Poliovirus 3", "value": "inactive"}]}
{"smiles": "Cc1cn([C@@H]2C=C[C@@]3(CO)C[C@@H]23)c(=O)[nH]c1=O", "values": [{"measurement": "CC50", "setting": "MT4", "value": "> 100", "unit": "µg/mL"}, {"measurement": "IC50", "setting": "[1]", "value": 1.18, "unit": "µg/mL"}, {"measurement": "IC50", "setting": "[2]", "value": 2.27, "unit": "µg/mL"}, {"measurement": "Ratio CC50/IC50", "setting": "[3]", "value": ">85.09"}, {"measurement": "Ratio CC50/IC50", "setting": "[4]", "value": ">44.05"}, {"measurement": "inhibition", "setting": "Coxsackievirus B1", "value": "inactive"}, {"measurement": "inhibition", "setting": "Coxsackievirus B3", "value": "inactive"}, {"measurement": "inhibition", "setting": "Poliovirus 3", "value": "inactive"}, {"measurement": "IC50", "setting": "Human alphaherpesvirus 2", "value": 59.2, "unit": "µg/mL"}, {"measurement": "inhibition", "setting": "Influenza A virus [5]", "value": "inactive"}, {"measurement": "inhibition", "setting": "Influenza A virus [6]", "value": "inactive"}, {"measurement": "inhibition", "setting": "Influenza B virus", "value": "inactive"}, {"measurement": "inhibition", "setting": "Feline coronavirus", "value": "inactive"}, {"measurement": "inhibition", "setting": "[7]", "value": "inactive"}]}
{"smiles": "Nc1ccn([C@H]2CC[C@@H](CO)O2)c(=O)n1", "note": "[ZALCITABINE]", "values": [{"measurement": "CC50", "setting": "MT4", "value": 10.66, "unit": "µg/mL"}, {"measurement": "IC50", "setting": "[1]", "value": 0.043, "unit": "µg/mL"}, {"measurement": "IC50", "setting": "[2]", "value": 0.04, "unit": "µg/mL"}, {"measurement": "Ratio CC50/IC50", "setting": "[3]", "value": 248.73}, {"measurement": "Ratio CC50/IC50", "setting": "[4]", "value": 266.7}]}
{"smiles": "Nc1nc(O)c2ncn([C@@H]3C=C[C@@]4(CO)C[C@@H]34)c2n1", "values": [{"measurement": "CC50", "setting": "MT4", "value": "> 100", "unit": "µg/mL"}, {"measurement": "IC50", "setting": "[1]", "value": "> 100", "unit": "µg/mL"}, {"measurement": "IC50", "setting": "[2]", "value": "> 100", "unit": "µg/mL"}, {"measurement": "inhibition", "setting": "Coxsackievirus B1", "value": "inactive"}, {"measurement": "inhibition", "setting": "Coxsackievirus B3", "value": "inactive"}, {"measurement": "inhibition", "setting": "Poliovirus 3", "value": "inactive"}]}
{"smiles": "O=c1nc(O)ccn1[C@H]1C=C[C@]2(CO)C[C@H]12", "values": [{"measurement": "CC50", "setting": "MT4", "value": "> 100", "unit": "µg/mL"}, {"measurement": "IC50", "setting": "[1]", "value": "> 100", "unit": "µg/mL"}, {"measurement": "IC50", "setting": "[2]", "value": "> 100", "unit": "µg/mL"}, {"measurement": "inhibition", "setting": "Coxsackievirus B1", "value": "inactive"}, {"measurement": "inhibition", "setting": "Coxsackievirus B3", "value": "inactive"}, {"measurement": "inhibition", "setting": "Poliovirus 3", "value": "inactive"}]}
